The values below come from ChEMBL document CHEMBL1137337, “Design, synthesis, and biological evaluation of new cyclic melanotropin peptide analogues selective for the human melanocortin-4 receptor” (J Med Chem, 2006).

Experiment [1] concerns the target T1, Melanocortin receptor 5 (Homo sapiens, UniProt P33032). Briefly: Displacement of [125I]NDP-alphaMSH from human MC5 receptor expressed in HEK293 cells relative to MT2. The experiment is classed as cell-based. The gist of the method:
(§1)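 Binding efficiency was measured in the whole-cell [¹²⁵I]NDP-α-MSH competition assay on receptor-transfected HEK293 cells (30 min, 37 °C). It is expressed as the peptide's maximal percentage specific binding relative to MTII agonist binding, with peptides tested at 10⁻¹⁰ to 10⁻⁵ M.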
On the technique in general: Displacement assays read how much labelled ligand stays bound in the presence of the test substance.

Experiment [2] concerns the target T1, Melanocortin receptor 5. The experiment can be described thus: Activity at hMC5R transfected in HEK293 cells assessed as intracellular cAMP accumulation. Type of experiment: functional, cell-based. In a few lines: (§2)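 HEK293 cells stably carrying the human MC receptor were seeded 48 h ahead at 50 000 cells/well. They were preincubated 1 min at 37 °C in EBSS with IBMX, then exposed to peptide at 10⁻¹⁰ to 10⁻⁵ M for 3 min at 37 °C. Ice-cold Tris/EDTA stopped the reaction, and lysates were boiled 15 min. Total cAMP was measured by competitive binding kit, and EC50 was obtained by nonlinear least-squares fit.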
(In general: Changes in cAMP serve as a functional read-out for many G protein-coupled receptors.)

Experiment [3] deals with T1, Melanocortin receptor 5. The experiment can be described thus: Activity at hMC5R transfected in HEK293 cells assessed as intracellular cAMP accumulation relative to MT2. The experiment is classed as functional, cell-based.
For experiment [4], the target named is T2, Melanocyte-stimulating hormone receptor (Homo sapiens, UniProt Q01726). The experiment can be described thus: Displacement of [125I]NDP-alphaMSH from human MC1 receptor expressed in HEK293 cells. Type of experiment: cell-based. In a few lines: (§3)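 Whole-cell competition used transfected HEK293 cells seeded 48 h ahead at 100 000 cells/well. Binding buffer was MEM with 25 mM HEPES pH 7.4, 0.2% BSA, 1 mM 1,10-phenanthroline, leupeptin and bacitracin. Radioactivity was gamma-counted, and IC50 was obtained by nonlinear least-squares fit.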

Experiment [5] concerns the target T2, Melanocyte-stimulating hormone receptor. The experiment can be described thus: Displacement of [125I]NDP-alphaMSH from human MC1 receptor expressed in HEK293 cells relative to MT2. Type of experiment: cell-based. In a few lines:
as §1
Target sequence in this assay (Q01726 whole entry, looked up): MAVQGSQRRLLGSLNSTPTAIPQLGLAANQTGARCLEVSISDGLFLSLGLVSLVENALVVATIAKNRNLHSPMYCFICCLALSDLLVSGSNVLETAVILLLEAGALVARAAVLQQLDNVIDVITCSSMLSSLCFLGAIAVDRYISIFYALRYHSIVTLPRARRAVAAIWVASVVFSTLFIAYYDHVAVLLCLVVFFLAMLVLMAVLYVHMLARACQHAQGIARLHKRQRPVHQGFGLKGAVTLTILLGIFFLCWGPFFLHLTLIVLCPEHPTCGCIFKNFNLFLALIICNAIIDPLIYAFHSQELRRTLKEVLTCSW

For experiment [6], the target named is T3, Melanocortin receptor 3 (Homo sapiens, UniProt P41968). Briefly: Activity at hMC3R transfected in HEK293 cells assessed as intracellular cAMP accumulation relative to MT2. Type of experiment: functional, cell-based. More on the design: concentration or dose not given beside the values.
Experiment [7] has as its target T4, Melanocortin receptor 4 (Homo sapiens, UniProt P32245). The experiment can be described thus: Displacement of [125I]NDP-alphaMSH from human MC4 receptor expressed in HEK293 cells relative to MT2. The experiment is classed as cell-based. The gist of the method: as §1
The target of experiment [8] is T4, Melanocortin receptor 4. Briefly: Activity at hMC4R transfected in HEK293 cells assessed as intracellular cAMP accumulation. Type of experiment: functional, cell-based. The gist of the method: as §2
The target of experiment [9] is T2, Melanocyte-stimulating hormone receptor. The experiment can be described thus: Activity at hMC1R transfected in HEK293 cells assessed as intracellular cAMP accumulation relative to MT2. More on the design: concentration or dose not given beside the values. The experiment is classed as functional, cell-based.
Target sequence in this assay (Q01726 whole entry, looked up): as above
Experiment [10] addresses T3, Melanocortin receptor 3. Briefly: Displacement of [125I]NDP-alphaMSH from human MC3 receptor expressed in HEK293 cells. The experiment is classed as cell-based. The gist of the method:
as §3

The target in experiment [11] is T1, Melanocortin receptor 5. The experiment can be described thus: Displacement of [125I]NDP-alphaMSH from human MC5 receptor expressed in HEK293 cells. The experiment is classed as cell-based. The gist of the method:
as §3

Experiment [12] has as its target T3, Melanocortin receptor 3. Briefly: Activity at hMC3R transfected in HEK293 cells assessed as intracellular cAMP accumulation. The experiment is classed as functional, cell-based. In a few lines: as §2
The target of experiment [13] is T3, Melanocortin receptor 3. The experiment can be described thus: Displacement of [125I]NDP-alphaMSH from human MC3 receptor expressed in HEK293 cells relative to MT2. Type of experiment: cell-based. The gist of the method:
as §1

For experiment [14], the target named is T4, Melanocortin receptor 4. The experiment can be described thus: Displacement of [125I]NDP-alphaMSH from human MC4 receptor expressed in HEK293 cells. The experiment is classed as cell-based. In a few lines:
as §3

Experiment [15] deals with T4, Melanocortin receptor 4. Briefly: Activity at hMC4R transfected in HEK293 cells assessed as intracellular cAMP accumulation relative to MT2. The experiment is classed as functional, cell-based. Also on record: concentration or dose not given beside the values.

Each structure is given as a SMILES string. pEC50, pIC50: −log10 of the molar value. Activity calls are given as the source filed them. No cut-off for these calls is given here. A value given as a limit tells only on which side of the number the result lay.

As a reminder, the pIC50 is −log10 of the IC50, conventionally taken in molar units. The term pEC50 denotes the EC50 on a negative log10 scale, so that one unit is a factor of ten.

T3 sequence (P41968 whole entry): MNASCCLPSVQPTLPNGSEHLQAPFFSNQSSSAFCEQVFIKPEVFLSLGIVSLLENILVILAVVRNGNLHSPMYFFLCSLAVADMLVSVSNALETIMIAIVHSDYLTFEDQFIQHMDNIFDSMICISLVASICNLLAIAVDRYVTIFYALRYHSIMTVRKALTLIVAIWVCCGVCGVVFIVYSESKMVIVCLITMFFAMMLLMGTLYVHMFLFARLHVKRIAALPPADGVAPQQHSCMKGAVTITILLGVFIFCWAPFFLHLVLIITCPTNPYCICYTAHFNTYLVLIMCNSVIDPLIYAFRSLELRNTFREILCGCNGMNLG
T4 sequence (P32245 whole entry): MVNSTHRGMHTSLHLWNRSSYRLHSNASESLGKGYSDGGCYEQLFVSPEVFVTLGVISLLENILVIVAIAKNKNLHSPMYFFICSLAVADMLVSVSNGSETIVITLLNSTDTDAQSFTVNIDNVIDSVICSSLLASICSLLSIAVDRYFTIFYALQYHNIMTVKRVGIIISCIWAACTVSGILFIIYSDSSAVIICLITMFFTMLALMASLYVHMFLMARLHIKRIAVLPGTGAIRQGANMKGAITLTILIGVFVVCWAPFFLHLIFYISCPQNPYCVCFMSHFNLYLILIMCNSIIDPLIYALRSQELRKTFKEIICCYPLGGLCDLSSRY
T1 sequence (P33032 whole entry): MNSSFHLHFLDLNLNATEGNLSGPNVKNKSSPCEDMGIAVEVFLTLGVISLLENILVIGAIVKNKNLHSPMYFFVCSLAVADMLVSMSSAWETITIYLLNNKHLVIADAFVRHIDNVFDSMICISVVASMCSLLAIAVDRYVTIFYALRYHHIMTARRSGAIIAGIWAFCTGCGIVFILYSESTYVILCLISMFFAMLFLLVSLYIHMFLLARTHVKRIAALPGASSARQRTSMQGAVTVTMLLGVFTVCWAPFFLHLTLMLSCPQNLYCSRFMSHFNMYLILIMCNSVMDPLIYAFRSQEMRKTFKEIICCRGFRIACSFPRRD

As for `CC(=O)N[C@H]1CCC(=O)NCCC[C@@H](C(=O)N[C@@H](Cc2c[nH]c3ccccc23)C(N)=O)N(CCCCN=C(N)N)C(=O)[C@@H](Cc2ccc3ccccc3c2)NC(=O)[C@H](Cc2c[nH]cn2)NC1=O`, the Activity at Melanocortin receptor 5 [1] is 0%; on Melanocortin receptor 5 [3], 0%; in experiment [5], less than 10%; on Melanocortin receptor 3 [6], 0%; on Melanocortin receptor 4 [7] it was 0%; in [9] it was 0%. The Activity is 50% on Melanocortin receptor 3 [13] and 0% on Melanocortin receptor 4 [15]. Also, the outcome at Melanocortin receptor 5 [2], at Melanocortin receptor 4 [8], at Melanocortin receptor 5 [11], at Melanocortin receptor 3 [12] and at Melanocortin receptor 4 [14] was inactive. The results for the pIC50 (in experiment [4]; at Melanocortin receptor 3 [10]) were less than 5.00 and less than 6.00, respectively.
With `CC(=O)N[C@H]1CSSC[C@@H](C(=O)N(CCCCN=C(N)N)C(Cc2c[nH]c3ccccc23)C(N)=O)NC(=O)[C@@H](Cc2ccc3ccccc3c2)NC(=O)[C@H](Cc2c[nH]cn2)NC1=O` (stereo in doubt), the Activity at Melanocortin receptor 5 [1] was less than 10%; on Melanocortin receptor 5 [3] it was 0%; in experiment [5], less than 10%; on Melanocortin receptor 3 [6], 0%; at Melanocortin receptor 4 [7], 0%; in experiment [9] it was 0%. Moreover, the Activity on Melanocortin receptor 3 [13] and at Melanocortin receptor 4 [15] was 0% in each case. Also, the result at Melanocortin receptor 5 [2], at Melanocortin receptor 4 [8], on Melanocortin receptor 3 [10], at Melanocortin receptor 3 [12] and at Melanocortin receptor 4 [14] was inactive. For the same compound, the negative-log IC50 (pIC50) in experiment [4] was less than 6.00; at Melanocortin receptor 5 [11], 6.68.
With `CC(=O)N[C@H]1CSSC[C@H](C(=O)N[C@@H](Cc2c[nH]c3ccccc23)C(N)=O)N(CCCCN=C(N)N)C(=O)[C@@H](Cc2ccccc2)NC(=O)[C@H](Cc2c[nH]cn2)NC1=O`, the Activity at Melanocortin receptor 5 [1] was 0%; at Melanocortin receptor 5 [3] it was 0%; in experiment [5], less than 10%; on Melanocortin receptor 3 [6], 0%; on Melanocortin receptor 4 [7], 0%; in experiment [9] it was 0%. Moreover, the Activity at Melanocortin receptor 3 [13] and at Melanocortin receptor 4 [15] was 0% throughout. Besides, the result at Melanocortin receptor 5 [2], at Melanocortin receptor 4 [8], on Melanocortin receptor 3 [10], on Melanocortin receptor 5 [11], on Melanocortin receptor 3 [12] and at Melanocortin receptor 4 [14] was inactive. The compound further had a pIC50 in experiment [4] of 6.00.
On to `CC(=O)N[C@H]1CSSC[C@@H](C(=O)N[C@@H](Cc2c[nH]c3ccccc23)C(N)=O)N(CCCCN=C(N)N)C(=O)[C@@H](Cc2ccccc2)NC(=O)[C@H](Cc2c[nH]cn2)NC1=O`, for which the Activity amounted to 0% on Melanocortin receptor 5 [1]; 0% at Melanocortin receptor 5 [3]; 0% in experiment [5]; 0% at Melanocortin receptor 3 [6]; 50% at Melanocortin receptor 4 [7]; 0% in experiment [9]. Further, the Activity at Melanocortin receptor 3 [13] and at Melanocortin receptor 4 [15] was 0% each time. In addition, the result (on Melanocortin receptor 5 [2]; in experiment [4]; on Melanocortin receptor 4 [8]; at Melanocortin receptor 3 [10]; at Melanocortin receptor 5 [11]; on Melanocortin receptor 3 [12]) was inactive.
As for `CC(=O)N[C@H]1CSSC[C@@H](C(=O)N(CCCCN=C(N)N)[C@H](Cc2c[nH]c3ccccc23)C(N)=O)NC(=O)[C@@H](Cc2ccccc2)NC(=O)[C@H](Cc2cnc[nH]2)NC1=O`, at Melanocortin receptor 4 [8], the pEC50 is less than 6.00. Besides, the pIC50 at Melanocortin receptor 3 [10] was less than 6.00; at Melanocortin receptor 4 [14] it was 9.15.
`CC(=O)N[C@H]1CCC(=O)NCCC(C(=O)N[C@@H](Cc2c[nH]c3ccccc23)C(N)=O)N(CCCCN=C(N)N)C(=O)[C@@H](Cc2ccccc2)NC(=O)[C@H](Cc2c[nH]cn2)NC1=O` (stereo not given in full): the Activity at Melanocortin receptor 5 [1] is 0%; on Melanocortin receptor 5 [3], 0%; in experiment [5] it was less than 10%; at Melanocortin receptor 3 [6] it was 0%; on Melanocortin receptor 4 [7], 0%; in experiment [9], 0%. Also, the Activity on Melanocortin receptor 3 [13] was 50%; on Melanocortin receptor 4 [15], 0%. The outcome at Melanocortin receptor 5 [2], at Melanocortin receptor 4 [8], on Melanocortin receptor 5 [11], at Melanocortin receptor 3 [12] and on Melanocortin receptor 4 [14] was inactive.
`CC(=O)N[C@H]1CCC(=O)NCCC[C@@H](C(=O)N[C@@H](Cc2c[nH]c3ccccc23)C(N)=O)N(CCCCN=C(N)N)C(=O)[C@@H](Cc2ccccc2)NC(=O)[C@H](Cc2c[nH]cn2)NC1=O`: the Activity on Melanocortin receptor 5 [1] is 0%; at Melanocortin receptor 5 [3], 0%; in experiment [5] it was less than 10%; at Melanocortin receptor 3 [6], 0%; at Melanocortin receptor 4 [7], 50%; in experiment [9], 0%. Besides, the Activity is 50% at Melanocortin receptor 3 [13] and less than 10% at Melanocortin receptor 4 [15]. The result on Melanocortin receptor 5 [2], at Melanocortin receptor 5 [11] and on Melanocortin receptor 3 [12] was inactive. Further, the pIC50 was 6.12 in experiment [4], less than 6.00 at Melanocortin receptor 3 [10] and 7.00 on Melanocortin receptor 4 [14]. At Melanocortin receptor 4 [8], the pEC50 is less than 6.00.
On to `CC(=O)N[C@H]1CSSC[C@@H](C(=O)N[C@@H](Cc2c[nH]c3ccccc23)C(N)=O)N(CCCCN=C(N)N)C(=O)[C@@H](Cc2ccccc2)NC(=O)[C@H](Cc2cnc[nH]2)NC1=O`, for which the pIC50 on Melanocortin receptor 4 [14] is 8.74.
Consider `CC(=O)N[C@H]1CSSC[C@@H](C(=O)N(CCCCN=C(N)N)[C@H](Cc2c[nH]c3ccccc23)C(N)=O)NC(=O)[C@@H](Cc2ccccc2)NC(=O)[C@H](Cc2c[nH]cn2)NC1=O`, for which the Activity on Melanocortin receptor 5 [1] stood at 0%; on Melanocortin receptor 5 [3], 0%; in experiment [5], 0%; at Melanocortin receptor 3 [6], 0%; at Melanocortin receptor 4 [7], 50%; in experiment [9] it was 0%. Moreover, the Activity is less than 10% at Melanocortin receptor 3 [13] and 19% at Melanocortin receptor 4 [15]. Also, the result (on Melanocortin receptor 5 [2]; in experiment [4]; on Melanocortin receptor 5 [11]; at Melanocortin receptor 3 [12]) was inactive.
In the case of `CC(=O)N[C@H]1CSSC[C@@H](C(=O)N(CCCCN=C(N)N)[C@@H](Cc2c[nH]c3ccccc23)C(N)=O)NC(=O)[C@@H](Cc2ccccc2)NC(=O)[C@H](Cc2cnc[nH]2)NC1=O`, the results for the pIC50 (in [4]; at Melanocortin receptor 3 [10]; on Melanocortin receptor 4 [14]) were less than 6.00, less than 6.00 and 8.39, respectively. The pEC50 on Melanocortin receptor 4 [8] is less than 6.00.
With `CC(=O)N[C@H]1CCC(=O)NCC[C@@H](C(=O)N[C@@H](Cc2c[nH]c3ccccc23)C(N)=O)N(CCCCN=C(N)N)C(=O)[C@@H](Cc2ccccc2)NC(=O)[C@H](Cc2cnc[nH]2)NC1=O`, the negative logarithm of the IC50 (pIC50) (in [4]; at Melanocortin receptor 3 [10]) was less than 6.00 in each case.
In the case of `CC(=O)N[C@H]1CSSC[C@@H](C(=O)N(CCCCN=C(N)N)[C@@H](Cc2c[nH]c3ccccc23)C(N)=O)NC(=O)[C@@H](Cc2ccccc2)NC(=O)[C@H](Cc2c[nH]cn2)NC1=O`, the Activity on Melanocortin receptor 5 [1] is 0%; on Melanocortin receptor 5 [3], 0%; in [5], less than 10%; at Melanocortin receptor 3 [6], 0%; on Melanocortin receptor 4 [7], 50%; in experiment [9], 0%. Besides, the results for the Activity on Melanocortin receptor 3 [13] and on Melanocortin receptor 4 [15] were 50% and 18%, respectively. The outcome on Melanocortin receptor 5 [2], at Melanocortin receptor 5 [11] and at Melanocortin receptor 3 [12] was inactive.
